Sampled rows, rich in hits. Any-hit rate of the full collection: about 3.5%.
RGS4 block: RGS4 inhibitors, primary screen, cell-based, HEK293 M3R inducible RGS4, calcium flux; B-score at 10 µM; Fluo-4 calcium flux; stronger effect = higher value; triggered by carbachol at its EC20; Regulator of G-protein signaling 4 (Homo sapiens), P49798; hit rate 0.45% among 310,000;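 active means B-score, a plate-corrected calcium signal, over three deviations above library mean, with baseline fluorescence within five deviations of library mean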;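 further: RGS4 expression induced by doxycycline in cells with stable M3 receptor; B-score is computed from the integrated fluorescence ratio over baseline after carbachol; higher B-score means a larger calcium signal and so more RGS4 inhibition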
Target sequence (P49798 whole entry, looked up): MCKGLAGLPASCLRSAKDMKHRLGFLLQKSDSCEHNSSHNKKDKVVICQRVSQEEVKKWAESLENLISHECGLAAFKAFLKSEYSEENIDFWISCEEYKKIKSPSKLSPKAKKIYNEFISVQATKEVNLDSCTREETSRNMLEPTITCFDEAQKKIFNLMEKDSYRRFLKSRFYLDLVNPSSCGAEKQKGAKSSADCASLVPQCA
MrgX1 antagonist: antagonists of human MrgX1 receptor, primary screen, HEK293 cells, Fluo-4 calcium flux; Mas-related G-protein coupled receptor member X1 (Homo sapiens), Q96LB2; AID 588676, 2011; hit rate 1.3% among 310,000; B-score at 10 µM; BAM8-22 antagonism; stronger effect = lower value;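 active means calcium-response B-score plate-corrected more than 3 library SD below zero, starting fluorescence within 5 deviations, no agonist response on first addition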;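 further: peak minus trough fluorescence over baseline after final BAM8-22 challenge near maximal dose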
Target sequence (Q96LB2 whole entry, looked up): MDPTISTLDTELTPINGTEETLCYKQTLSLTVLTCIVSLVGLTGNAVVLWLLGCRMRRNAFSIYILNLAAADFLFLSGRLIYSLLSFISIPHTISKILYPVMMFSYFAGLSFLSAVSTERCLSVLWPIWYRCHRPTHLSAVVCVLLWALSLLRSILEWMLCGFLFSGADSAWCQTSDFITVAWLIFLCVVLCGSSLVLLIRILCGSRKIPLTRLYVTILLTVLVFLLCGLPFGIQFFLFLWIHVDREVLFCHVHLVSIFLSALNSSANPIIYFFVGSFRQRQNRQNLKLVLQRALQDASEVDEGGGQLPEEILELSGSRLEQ
MrgX1 PAM: positive allosteric modulators of MrgX1, primary screen, HEK293 cells, Fluo-4 calcium flux; Mas-related G-protein coupled receptor member X1 (Homo sapiens), Q96LB2; FDSS; stronger effect = higher value; B-score at 10 µM; hit rate 0.63% among 310,000; AID 588675, 2011;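 active means plate-corrected calcium response at least 3 library SD above typical, normal starting fluorescence, not activating the receptor alone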;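 further: compound read alongside a low EC10 to EC30 dose of BAM8-22 agonist; peak minus trough fluorescence over baseline measured at the second addition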
MrgX1 ag: agonists of human MrgX1 receptor, primary screen, HEK293 cells, Fluo-4 calcium flux. Fluo-4 calcium fluorescence, agonist mode; stronger effect = higher value. B-score at 10 µM. hit rate 0.44% among 310,000. AID 588627, 2011;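 active means calcium response B-score plate-corrected fluorescence ratio at least 3 library SD, with starting fluorescence B-score inside 5 SD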
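Test system: Stable human MrgX1 HEK293 cell line | Schedule: Overnight plating before 1 h dye loading | Read-out basis: Baseline-normalised fluorescence change ratio, B-scored | Detection: Kinetic calcium dye fluorescence, Fluo-4 NW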
RGS4 pot: RGS4 potentiators or activators, primary screen, cell-based, HEK293 M3R inducible RGS4, calcium flux; carbachol calcium flux Fluo4; stronger effect = lower value; B-score at 10 µM; hit rate 0.92% among 310,000; AID 463111, 2010;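 active means B-score of the integrated calcium signal more than 4 SD below the library mean, with starting fluorescence not abnormally high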;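 further: negative B-score means reduced calcium response which marks RGS4 activation or potentiation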
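Test system: HEK293 cells with stable M3R and inducible RGS4; also added: carbachol at ECmax as muscarinic agonist stimulus; schedule: dye loading 30 min 37 °C, buffer rest 30 min RT; technique: kinetic calcium fluorescence imaging with Fluo4-AM dye, 2 µM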
MrgX1 allo conf: MrgX1 positive allosteric modulators, duplicate retest, confirmation, HEK293 cells, Fluo-4 calcium flux; activation (ratio percentage), % at 10 µM; AID 602413, 2012; hit rate 13% among 1,200; Fluo-4 calcium fluorescence, FDSS; shares compounds with MrgX1 PAM;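 active means ratio at least 3 SD above the weak peptide control, stable starting fluorescence, no direct agonism earlier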;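 further: compound followed by low BAM8-22 agonist challenge near EC20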
HEK293 Ca flux: nonspecific calcium signal in parental HEK293, confirmation, counter-screen for MrgX1 antagonist project, parental HEK293 cells, Fluo-4 calcium flux. shares compounds with MrgX1 antagonist. Fluo-4 calcium fluorescence, FDSS. fluorescence ratio F(max-min)/F0 at 10 µM. hit rate 2% among 4,000;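 active means duplicate-averaged calcium fluorescence ratio at least three times the standard deviation of buffer wells, a nonspecific response in parental cells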
HEK293 Ca counter: calcium response in parental HEK293 cells, primary screen, counter-screen for MrgX1 allosteric activator project, cell-based, Fluo-4 calcium flux, duplicate. shares compounds with MrgX1 antagonist. Fluo-4 fluorescence ratio; stronger effect = higher value. fluorescence ratio F(max-min)/F0 at 10 µM. hit rate 0.4% among 4,000;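 active means calcium fluorescence ratio, averaged over duplicates, at least 3 SD of the buffer-well ratio, meaning a nonspecific response in receptor-free cells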;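 further: untransfected parental HEK293 lacking MrgX1 used as counterscreen for MrgX1 allosteric activators; fluorescence change taken during the second addition on a kinetic imager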
HEK293 Ca cntr2: calcium response in parental HEK293 cells, primary screen, counter-screen for MrgX1 agonist project, cell-based, Fluo-4 calcium flux, duplicate, agonist mode; shares compounds with MrgX1 antagonist; Fluo-4 calcium fluorescence (FDSS); stronger effect = higher value; fluorescence ratio F(max-min)/F0 at 10 µM; hit rate 8.7% among 4,000; AID 624115, 2012;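 active means calcium fluorescence ratio at least three times the spread of buffer wells, meaning a non-specific response in parental cells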
Numbers stand for hits.

What do the screens show for `Cc1ccn2cc(-c3ccc(Br)cc3)nc2c1`?
RGS4 block: inactive; MrgX1 antagonist: inactive; MrgX1 PAM: 14.7; MrgX1 ag: inactive; RGS4 pot: inactive; MrgX1 allo conf: inactive; HEK293 Ca flux: inactive; HEK293 Ca counter: inactive; HEK293 Ca cntr2: inactive

What do the screens show for `Clc1ccccc1Nc1nnc(-c2ccncc2)s1`?
RGS4 block: inactive; MrgX1 antagonist: inactive; MrgX1 PAM: 9.6; MrgX1 ag: inactive; RGS4 pot: inactive; MrgX1 allo conf: inactive; HEK293 Ca flux: inactive; HEK293 Ca counter: inactive; HEK293 Ca cntr2: inactive

Results for CCOc1ccc2[nH]cc(-c3csc(N)n3)c2c1 ?
RGS4 block: inactive; MrgX1 antagonist: inactive; MrgX1 PAM: inactive; MrgX1 ag: inactive; RGS4 pot: inactive

How did Nc1ccccc1Sc1ccc(C(=O)c2ccccc2C(=O)O)cc1[N+](=O)[O-] do in these assays?
RGS4 block: inactive; MrgX1 antagonist: inactive; MrgX1 PAM: inactive; MrgX1 ag: inactive; RGS4 pot: inactive

How did CNC(=O)COC(=O)c1cc2c(s1)CCCC2 do in these assays?
RGS4 block: inactive; MrgX1 antagonist: inactive; MrgX1 PAM: 12.1; MrgX1 ag: inactive; RGS4 pot: inactive; MrgX1 allo conf: inactive; HEK293 Ca flux: inactive; HEK293 Ca counter: inactive; HEK293 Ca cntr2: inactive

Results for OC[C@@H](O)[C@H](O)C(/C=N/Nc1ccccc1)=N\Nc1ccccc1 ?
RGS4 block: inactive; MrgX1 antagonist: inactive; MrgX1 PAM: inactive; MrgX1 ag: inactive; RGS4 pot: inactive

What do the screens show for `CC(=O)N(C)c1ccc(OCC(O)Cn2c(C)nc3ccccc32)cc1` (stereo unspecified)?
RGS4 block: inactive; MrgX1 antagonist: inactive; MrgX1 PAM: inactive; MrgX1 ag: inactive; RGS4 pot: inactive

Results for CC(=O)Nc1ccc(NC(=O)c2ccccc2C)cc1 ?
RGS4 block: inactive; MrgX1 antagonist: inactive; MrgX1 PAM: inactive; MrgX1 ag: inactive; RGS4 pot: inactive

Results for O=C(COC(=O)c1cc(=O)[nH]c2ccccc12)c1cccs1 ?
RGS4 block: inactive; MrgX1 antagonist: inactive; MrgX1 PAM: inactive; MrgX1 ag: inactive; RGS4 pot: inactive

What do the screens show for `CC(=O)CCc1oc2c([N+](=O)[O-])cccc2c1-c1ccc(C)o1`?
RGS4 block: inactive; MrgX1 antagonist: inactive; MrgX1 PAM: inactive; MrgX1 ag: inactive; RGS4 pot: inactive

How did COC(=O)c1ccc(NC(=S)Nc2ccc(O)cc2)cc1 do in these assays?
RGS4 block: inactive; MrgX1 antagonist: inactive; MrgX1 PAM: inactive; MrgX1 ag: inactive; RGS4 pot: inactive

What do the screens show for `Cc1ccc(Oc2ncnc3sccc23)cc1`?
RGS4 block: inactive; MrgX1 antagonist: inactive; MrgX1 PAM: 17; MrgX1 ag: inactive; RGS4 pot: inactive; MrgX1 allo conf: 2.5%; HEK293 Ca flux: inactive; HEK293 Ca counter: inactive; HEK293 Ca cntr2: inactive

How did CCCCOc1ccc(C(=O)CCN2CCCCC2)cc1 do in these assays?
RGS4 block: inactive; MrgX1 antagonist: inactive; MrgX1 PAM: 7.14; MrgX1 ag: inactive; RGS4 pot: inactive; MrgX1 allo conf: inactive; HEK293 Ca flux: inactive; HEK293 Ca counter: inactive; HEK293 Ca cntr2: inactive
